From ChEMBL document CHEMBL4368893, “2,2-Dimethyl-3,4-dihydro-2H-1,4-benzoxazines as isosteres of 2,2-dimethylchromans acting as inhibitors of insulin release and vascular smooth muscle relaxants” (Medchemcomm, 2019)

Experiments:
[1] = Inhibition of glucose-induced insulin release in rat pancreatic islets assessed as residual insulin secretion at 10 uM incubated for 90 mins incubated in presence of 16.7 mM glucose by radioimmunology assay; assay type: functional
Procedure, shortened: (§1)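 Islets isolated from adult fed Wistar rats by collagenase digestion, used fresh. Groups of 10 islets pre-incubated 30 min at 37 °C in bicarbonate salt medium with 2.8 mM glucose and 0.5% albumin, gassed O2/CO2 95:5. Then 90 min at 37 °C with 16.7 mM glucose plus compound. Insulin by RIA against rat insulin standard. Output is % of control secretion, mean ± SEM (n).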

[2] = Inhibition of glucose-induced insulin release in rat pancreatic islets assessed as residual insulin secretion at 1 uM incubated for 90 mins incubated in presence of 16.7 mM glucose by radioimmunology assay; assay type: functional; procedure, shortened: as §1
Thoracic aorta [3] = assay: Myorelaxant activity in rat thoracic aortic rings assessed as relaxation of 30 mM KCl-induced contraction by force-displacement transducer based assay relative to KCl; assay type: functional, tissue-based
Procedure, shortened: (§2)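 Aortic rings from adult fed Wistar rats. Kept at 37 °C in oxygenated medium (95% O2/5% CO2) and equilibrated 60 min. Contraction raised with 30 or 80 mM KCl and recorded isometrically by force transducer. Drug added cumulatively, up to maximal relaxation or 200 µM. Response expressed as % of KCl contraction; EC50 from concentration–response curves, mean ± SEM (n).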

Thoracic aorta [4] = assay: Myorelaxant activity in rat thoracic aortic rings assessed as relaxation of 80 mM KCl-induced contraction by force-displacement transducer based assay relative to KCl; assay type: functional, tissue-based; procedure, shortened: as §2
Thoracic aorta [5] = assay: Myorelaxant activity in rat thoracic aortic rings assessed as relaxation of 30 mM KCl-induced contraction in presence of 10 uM K-ATP channel blocker glibenclamide by force-displacement transducer based assay relative to KCl; assay type: functional, tissue-based
Procedure, shortened: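 Wistar rat aortic rings in oxygenated medium at 37 °C, equilibrated 60 min, with 10 µM glibenclamide present throughout. Precontracted with 30 mM KCl; isometric tension recorded by transducer. Cumulative drug addition to maximal relaxation or 200 µM. Tension expressed as % of KCl response; EC50 (50% inhibition of plateau) from concentration–response curves.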

Row | EC50 (Thoracic aorta [3]) [µM] | EC50 (Thoracic aorta [4]) [µM] | EC50 (Thoracic aorta [5]) [µM] | Compound | Activity [1] [%] | Activity [2] [%]
1 | > 30 | – | – | CC1(C)CN(NC(=S)Nc2cccc(Cl)c2)c2cc(Cl)ccc2O1 | 71.8 | –
2 | 1.9 to 3.1 | 5 | 3.9 | CC1(C)CN(NC(=O)Nc2cccc(C#N)c2)c2cc(Cl)ccc2O1 | 35.7 | 79.5
3 | 9.9 | – | – | CC1(C)CN(NC(=O)Nc2cccc(Cl)c2)c2cc(Cl)ccc2O1 | 46 | 92.5

The remaining lines, values behind:

Row | Compound | EC50 (Thoracic aorta [3]) [µM] | EC50 (Thoracic aorta [4]) [µM] | EC50 (Thoracic aorta [5]) [µM] | Activity [1] [%] | Activity [2] [%]
4 | CC1(C)CN(NC(=O)Nc2ccc(Cl)cc2)c2cc(Cl)ccc2O1 | 13.3 | – | – | 56.2 | 89.5
5 | CC1(C)CN(NC(=S)Nc2cccc(C#N)c2)c2cc(Cl)ccc2O1 | > 30 | – | – | 27 | 83.1
6 | CC1(C)CN(NC(=S)Nc2ccc(Cl)cc2)c2cc(Cl)ccc2O1 | > 30 | – | – | 81.4 | –
7 | CC1(C)CN(NC(=O)Nc2ccc(C#N)cc2)c2cc(Cl)ccc2O1 | 3.7 | – | – | 43.1 | 79
8 | CC1(C)CN(NC(=S)Nc2ccc(C#N)cc2)c2cc(Cl)ccc2O1 | > 30 | – | – | 10.8 | 73.3
